Experimental data from different studies.
Compare with care: the assays were run in different laboratories.
Target: Microtubule-associated serine/threonine-protein kinase 1 (MAST1, Homo sapiens, UniProt Q9Y2H9)

CN(C)c1ncc(F)c(-c2cnn3ncccc23)n1  remaining binding (binding; 1 µM): 96%
COc1cnc(Nc2cccc(S(N)(=O)=O)c2)nc1N1CCN(c2ccccc2)C(=O)C1  remaining binding (binding, competition with immobilised ligand; 1 µM): 100%
O=C(c1ccc(Nc2ncc(Cl)c(-c3ccc(Cl)s3)n2)cc1)N1CCC(N2CCCC2)CC1  remaining binding (binding, competition with immobilised ligand; 1 µM): 16%
CCCOc1ccc([C@@H]2[C@@H](C(=O)O)[C@H](c3ccc4c(c3)OCO4)CN2CC(=O)Nc2c(CC)cccc2CC)cc1  remaining binding (cell-free assay, competition with immobilised ligand; 1 µM): 100%
N[C@H]1CCN(c2nccc(-c3cnn4ncccc34)n2)C1  remaining binding (binding; 1 µM): 100%
CC(=O)C1=C(C)N(c2cccc(C(F)(F)F)c2)C(=O)N[C@@H]1c1ccc(C#N)nc1  remaining binding (cell-free assay, competition with immobilised ligand; 1 µM): 96.9%
FC(F)(F)Oc1cccc(-c2cnc3ccc(-c4ccncc4)nn23)c1  remaining binding (cell-free assay, competition with immobilised ligand; 5 µM): 51%
COc1cnc(Nc2cccc(S(N)(=O)=O)c2)nc1N1CCN(c2ccccc2)CC1  remaining binding (binding, competition with immobilised ligand; 1 µM): 69%
COc1ccc2c(c1)O[C@H](c1ccc(OC)c(OC)c1)C[C@@H]2NC(=O)C1(c2ccc3c(c2)OC(F)(F)O3)CC1  remaining binding (cell-free assay, competition with immobilised ligand; 1 µM): 100%
COc1ccnn2ncc(-c3ccnc(N(C)C)n3)c12  remaining binding (binding; 1 µM): 99%
CC(=O)N1CCC(c2ccc(C(=O)NC3=NCCN3)cc2C(F)(F)F)CC1  remaining binding (cell-free assay, competition with immobilised ligand; 1 µM): 87%
CN(CCCC(F)(F)F)c1nccc(-c2cnn3ncccc23)n1  remaining binding (binding; 1 µM): 100%
O=C(Nc1c[nH]nc1C(=O)NC1CCNCC1)c1cc(F)cc(F)c1  remaining binding (binding, competition with immobilised ligand; 1 µM): 100%
c1cncc(-c2cccc(Nc3nccc(NC4CCCCC4)n3)c2)c1  remaining binding (binding, competition with immobilised ligand; 10 µM): 95%
O=C(NCCCN1CCOCC1)c1ccc(Nc2ncc(Cl)c(-c3ccc(Cl)s3)n2)cc1  remaining binding (binding, competition with immobilised ligand; 1 µM): 63%
Nc1ncc2c(n1)-c1c([nH]c3ccc(C#CC4CC4)cc13)CCCC2  remaining binding (binding, competition with immobilised ligand; 1 µM): 62%
C[C@@H]1CCN(c2nccc(-c3cnn4ncccc34)n2)C1  remaining binding (binding; 1 µM): 100%
O=c1nc(-c2ccccn2)sc2ccccc12  remaining binding (binding, competition with immobilised ligand; 1 µM): 73%
O=C(c1ccc(Nc2nccc(-c3cc4ccccc4s3)n2)cc1)N1CCC(N2CCCC2)CC1  remaining binding (binding, competition with immobilised ligand; 1 µM): 53%
CC1CCCN1c1nccc(-c2cnn3ncccc23)n1 (stereo not drawn)  remaining binding (binding; 1 µM): 100%
Cc1c(NC(=O)c2cc(C(N)=O)nc3cc(F)ccc23)c(C(F)(F)F)nn1Cc1ccc(C#N)cc1  remaining binding (cell-free assay, competition with immobilised ligand; 1 µM): 77%
